Each block holds one compound with its values, some of them ahead of it. Peptide text beside a SMILES is read from it.
Legend:
[1] = tested on: PlcRIV; assay: plcA'-lacZ β-galactosidase assay in 407; type: cell-based, Bacillus thuringiensis; conditions: 2 µM peptide, 1 h
Outline: (§1)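 Reporter strain 407 (plcA′Z ΔplcR–papR), carrying plcR on plasmid pHT304 under its own promoter, grown in LB without antibiotics at 37°C with vigorous shaking to stationary-phase onset T0 (OD600 3 ± 0.3). Cultures split into 12 ml fractions. Cognate synthetic PapR penta- or heptapeptide added at 2 µM final, then 1 h incubation. 2 ml pelleted for β-galactosidase assay. Each assay run at least three times.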

[2] = tested on: PlcRIII; assay: plcA'-lacZ β-galactosidase assay in 407; type: cell-based, Bacillus thuringiensis; conditions: 2 µM peptide, 1 h
Outline: as §1

[3] = tested on: PlcRI'III; assay: plcA'-lacZ β-galactosidase assay, chimeric PlcRI'III; type: cell-based, Bacillus thuringiensis; conditions: 2 µM heptapeptide, 1 h, PlcRI'III chimera
Outline: (§2)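 Reporter strain Bacillus 407 (plcA′Z ΔplcR–papR), which carries a plcA promoter–lacZ fusion, was complemented with pHT304-based plasmids carrying modified plcR genes under their own promoter. Cultures were grown in LB without antibiotics at 37°C with vigorous shaking to stationary-phase onset (OD600 3 ± 0.3), then split into 12 ml fractions. Synthetic peptide was added to 2 µM final for 1 h. β-galactosidase was assayed on 2 ml pellets, with at least three repeats.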

[4] = tested on: PlcRII; assay: plcA'-lacZ β-galactosidase assay in 407; type: cell-based, Bacillus thuringiensis; conditions: 2 µM peptide, 1 h
Outline: as §1

[5] = tested on: PlcRI'II; assay: plcA'-lacZ β-galactosidase assay, chimeric PlcRI'II; type: cell-based, Bacillus thuringiensis; conditions: 2 µM heptapeptide, 1 h, PlcRI'II chimera
Outline: as §2

[6] = tested on: PlcRA278K; assay: plcA'-lacZ β-galactosidase assay, PlcRA278K mutant; type: cell-based, Bacillus thuringiensis; conditions: 2 µM heptapeptide, 1 h; similar to PlcRI'II response
Outline: as §2

[7] = biological target: T1, PlcR (Bacillus thuringiensis, UniProt Q45782); assay: Steady-state fluorescence anisotropy binding titrations
T1 sequence (Q45782 1-285): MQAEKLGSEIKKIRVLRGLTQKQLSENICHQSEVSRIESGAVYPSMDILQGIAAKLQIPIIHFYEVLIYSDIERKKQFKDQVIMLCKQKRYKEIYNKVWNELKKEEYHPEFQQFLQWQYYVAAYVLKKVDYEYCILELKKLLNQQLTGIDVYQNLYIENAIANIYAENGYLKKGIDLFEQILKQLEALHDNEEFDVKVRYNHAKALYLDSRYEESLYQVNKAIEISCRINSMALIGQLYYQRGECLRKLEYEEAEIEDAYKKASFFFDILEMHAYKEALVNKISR

Compound: NEVPFEF
activation of plcA'lacZ expression (in words) [2]: activated | activation of PlcRI'III (in words) [3]: not activated

Compound: LPFEH
activation of plcA'lacZ expression (in words) [1]: activated

Compound: SDMPFEF
activation of plcA'lacZ expression (in words) [4]: activated | activation greater than that of wild-type PlcRI by PapRI [5]: about 2 fold | activation less than that of PlcRII by PapRII [5]: 2 fold | activation of PlcRA278K (in words) [6]: activated

Compound: MPFEF
activation of plcA'lacZ expression (in words) [4]: activated

Compound: NELPFEF
activation of PlcRI'III (in words) [3]: partly restores

Compound: VPFEF
activation of plcA'lacZ expression (in words) [2]: activated

Continued, values first:

activation of plcA'lacZ expression (in words) [1]: activated
Compound: SDLPFEH

Kd [7]: 41 µM
Compound: CC(C)C[C@H](N)C(=O)N1CCC[C@H]1C(=O)N[C@@H](Cc1ccccc1)C(=O)N[C@@H](CCC(=O)O)C(=O)N[C@@H](Cc1ccccc1)C(=O)O [LPFEF] (H-LPFEF-OH)

Kd [7]: 25 µM
Compound: CC(C)C[C@H](NC(=O)[C@H](CC(=O)O)NC(=O)[C@H](C)N)C(=O)N1CCC[C@H]1C(=O)N[C@@H](Cc1ccccc1)C(=O)N[C@@H](CCC(=O)O)C(=O)N[C@@H](Cc1ccccc1)C(=O)O [ADLPFEF] (H-ADLPFEF-OH)

— article PMC2441798 (Nucleic Acids Research, 2008)
